Assay results: PMC3426361 (Journal of biomolecular screening, 2010)

Molecular target: TDP-43 (Homo sapiens, UniProt Q13148)
Assay: Association and dissociation rates of bt-TAR-32 and bt-TG6 binding to TDP-43
Settings: slope of kobs vs ligand concentration; arithmetic mean ± SEM, 3 determinations
Procedure, shortened: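 GST-tagged TDP-43 (5 ng/mL, 40 pM) on anti-GST beads (10 μg/mL, preincubated) added at staggered times to biotinylated oligonucleotide (0.25–6.0 nM) prebound 30 min RT to streptavidin donor beads (10 μg/mL). Buffer: 25 mM Tris pH 7.4, 0.1% BSA, 0.1% Triton X-100. AlphaScreen signal read together at end, dark, RT. kobs from one-site exponential association fits per concentration.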

TDP-43, sequence (Q13148 whole entry): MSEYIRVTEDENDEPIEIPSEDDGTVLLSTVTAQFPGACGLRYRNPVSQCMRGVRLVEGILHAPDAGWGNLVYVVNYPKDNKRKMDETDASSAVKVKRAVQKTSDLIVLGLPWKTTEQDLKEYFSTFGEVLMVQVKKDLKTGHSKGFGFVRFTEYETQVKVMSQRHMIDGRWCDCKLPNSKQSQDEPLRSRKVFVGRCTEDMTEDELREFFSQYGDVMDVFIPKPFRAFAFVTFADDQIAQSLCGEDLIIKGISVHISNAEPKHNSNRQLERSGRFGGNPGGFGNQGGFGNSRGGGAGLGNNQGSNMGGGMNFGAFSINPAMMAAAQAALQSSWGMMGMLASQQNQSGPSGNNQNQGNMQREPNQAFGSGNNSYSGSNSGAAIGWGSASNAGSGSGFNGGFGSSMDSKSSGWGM

5′-CTGCTTTTTGCCTGTACTGGGTCTCTGTGGTT-3′ (DNA CTGCTTTTTGCCTGTACTGGGTCTCTGTGGTT; chemistry not given here) [TAR-32]
kon: 2.4 ± 0.93 µmol⁻¹ min⁻¹
